Activity calls are given as the source filed them. No cut-off for these calls is given here.
What was measured:
[1] = Blockade of ATP-sensitive K+ channels
MIN6 = assay: Induction of insulin secretion in mouse MIN6 cells; type: functional, cell-based
Mus musculus [2] = assay: Antidiabetic activity in normal ICR mouse assessed as reduction in plasma glucose level at 5 mg/kg, ip after 60 mins; type: functional, organism-based; set-up: dose 5 mg/kg
Outline: (§1)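 ICR mice (normal, STZ-induced T1DM, or diet-induced T2DM) received a single ip injection in 2% DMSO/normal saline vehicle. Orbital plexus blood was drawn under pentobarbital anesthesia before and 60 min after injection. Plasma glucose was read with a glucose kit and analyzer and expressed as percent decrease, (Gi − Gt)/Gi × 100%. Seven animals per group, mean ± SEM.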

Mus musculus [3] = assay: Antidiabetic activity in STZ-induced ICR mouse T1DM model assessed as reduction in plasma glucose level at 5 mg/kg, ip after 60 mins; type: functional, organism-based; set-up: dose 5 mg/kg; outline: as §1
Mus musculus [4] = assay: Antidiabetic activity in normal ICR mouse assessed as reduction in plasma glucose level at 5 mg/kg, ip after 60 mins relative to metformin at 200 mg/kg, ip; type: functional
Mus musculus [5] = assay: Antidiabetic activity in STZ-induced ICR mouse T1DM model assessed as reduction in plasma glucose level at 5 mg/kg, ip after 60 mins relative to metformin at 200 mg/kg, ip; type: functional
Mus musculus [6] = assay: Antidiabetic activity in ip dosed diet-induced ICR mouse T2DM model assessed as reduction in plasma glucose level after 60 mins; type: functional, organism-based; outline: as §1
Mus musculus [7] = assay: Antidiabetic activity in ip dosed STZ-induced ICR mouse T1DM model assessed as reduction in plasma glucose level after 60 mins; type: functional, organism-based; outline: as §1
Mus musculus [8] = assay: Antidiabetic activity in ip dosed normal ICR mouse assessed as reduction in plasma glucose level after 60 mins; type: functional, organism-based; outline: as §1
Mus musculus [9] = assay: Antidiabetic activity in normal ICR mouse assessed as increase in plasma insulin level at 0.1 mg/kg, ip after 60 mins by ELISA (reference value: 54 +/- 3.4 pmol/L); type: functional; conditions: route intraperitoneal
Mus musculus [10] = assay: Antidiabetic activity in normal ICR mouse assessed as increase in plasma insulin level at 0.5 mg/kg, ip after 60 mins by ELISA (reference value: 53.1 +/- 3.3 pmol/L); type: functional; conditions: route intraperitoneal
Mus musculus [11] = assay: Antidiabetic activity in normal ICR mouse assessed as increase in plasma insulin level at 1 mg/kg, ip after 60 mins by ELISA (reference value: 60.3 +/- 3.7 pmol/L); type: functional; conditions: route intraperitoneal
Mus musculus [12] = assay: Antidiabetic activity in normal ICR mouse assessed as increase in plasma insulin level at 3 mg/kg, ip after 60 mins by ELISA (reference value: 52 +/- 3.7 pmol/L); type: functional; conditions: route intraperitoneal
Mus musculus [13] = assay: Antidiabetic activity in normal ICR mouse assessed as increase in plasma insulin level at 5 mg/kg, ip after 60 mins by ELISA (reference value: 57.6 +/- 2.4 pmol/L); type: functional; conditions: route intraperitoneal
Mus musculus [14] = assay: Antidiabetic activity in STZ-induced ICR mouse T1DM model assessed as increase in plasma insulin level at 0.1 mg/kg, ip after 60 mins by ELISA (reference value: 15.2 +/- 0.8 pmol/L); type: functional; conditions: route intraperitoneal
Mus musculus [15] = assay: Antidiabetic activity in STZ-induced ICR mouse T1DM model assessed as increase in plasma insulin level at 0.5 mg/kg, ip after 60 mins by ELISA (reference value: 16.2 +/- 0.7 pmol/L); type: functional; conditions: route intraperitoneal
Mus musculus [16] = assay: Antidiabetic activity in STZ-induced ICR mouse T1DM model assessed as increase in plasma insulin level at 1 mg/kg, ip after 60 mins by ELISA (reference value: 15.7 +/- 1.0 pmol/L); type: functional; conditions: route intraperitoneal
Mus musculus [17] = assay: Antidiabetic activity in STZ-induced ICR mouse T1DM model assessed as increase in plasma insulin level at 3 mg/kg, ip after 60 mins by ELISA (reference value: 13.8 +/- 1.6 pmol/L); type: functional; conditions: route intraperitoneal
Mus musculus [18] = assay: Antidiabetic activity in STZ-induced ICR mouse T1DM model assessed as increase in plasma insulin level at 5 mg/kg, ip after 60 mins by ELISA (reference value: 14.7 +/- 0.4 pmol/L); type: functional; conditions: route intraperitoneal
Mus musculus [19] = assay: Antidiabetic activity in diet-induced ICR mouse T2DM model assessed as increase in plasma insulin level at 0.1 mg/kg, ip after 60 mins by ELISA (reference value: 111.8 +/- 5.2 pmol/L); type: functional; conditions: route intraperitoneal
Mus musculus [20] = assay: Antidiabetic activity in diet-induced ICR mouse T2DM model assessed as increase in plasma insulin level at 0.5 mg/kg, ip after 60 mins by ELISA (reference value: 120.8 +/- 4.3 pmol/L); type: functional; conditions: route intraperitoneal
Mus musculus [21] = assay: Antidiabetic activity in diet-induced ICR mouse T2DM model assessed as increase in plasma insulin level at 1 mg/kg, ip after 60 mins by ELISA (reference value: 111.6 +/- 2.7 pmol/L); type: functional; conditions: route intraperitoneal
Mus musculus [22] = assay: Antidiabetic activity in diet-induced ICR mouse T2DM model assessed as increase in plasma insulin level at 3 mg/kg, ip after 60 mins by ELISA (reference value: 112.1 +/- 3.2 pmol/L); type: functional; conditions: route intraperitoneal
Mus musculus [23] = assay: Antidiabetic activity in diet-induced ICR mouse T2DM model assessed as increase in plasma insulin level at 5 mg/kg, ip after 60 mins by ELISA (reference value: 112.1 +/- 6.3 pmol/L); type: functional; conditions: route intraperitoneal
Mus musculus [24] = assay: Antidiabetic activity in normal ICR mouse assessed as reduction in plasma glucose level after 30 mins post glucose challenge by ip glucose tolerance test (reference value: 346 +/- 15 mg/dL); type: functional
Mus musculus [25] = assay: Antidiabetic activity in diet-induced ICR mouse T2DM model assessed as reduction in plasma glucose level after 30 mins post glucose challenge by ip glucose tolerance test (reference value: 406 +/- 9 mg/dL); type: functional
Mus musculus [26] = assay: Antidiabetic activity in normal ICR mouse assessed as reduction in plasma glucose level after 60 to 150 mins post glucose challenge by ip glucose tolerance test; type: functional, organism-based
Mus musculus [27] = assay: Antidiabetic activity in diet-induced ICR mouse T2DM model assessed as reduction in plasma glucose level after 60 to 150 mins post glucose challenge by ip glucose tolerance test; type: functional, organism-based
Mus musculus [28] = assay: Antidiabetic activity in STZ-induced ICR mouse T1DM model assessed as decrease in phosphoenolpyruvate carboxykinase level in liver at 5 mg/kg administered bid for 7 days by Western blotting analysis; type: functional, organism-based; set-up: dose 5 mg/kg
Outline: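 Male ICR mice with STZ-induced T1DM (fasting glucose >350 mg/dL, used 4 weeks after STZ) were dosed ip at 5.0 mg/kg twice daily for 7 days. Liver homogenates (60 µg) were run on 8% SDS-PAGE and Western blotted with PEPCK antibody (1:1000), with ECL detection. PEPCK (70 kDa) and β-actin (43 kDa) were quantified by densitometry; n = 3.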

Mus musculus [29] = assay: Antidiabetic activity in diet-induced ICR mouse T2DM model assessed as reduction in plasma glucose level at 5 mg/kg, ip after 60 mins (reference value: 170 +/- 2.8 mg/dL); type: functional; conditions: route intraperitoneal; outline: as §1
Mus musculus [30] = assay: Antidiabetic activity in normal ICR mouse assessed as reduction in plasma glucose level at 5 mg/kg, ip after 60 mins (reference value: 102 +/- 3.7 mg/dL); type: functional; conditions: route intraperitoneal; outline: as §1
Mus musculus [31] = assay: Antidiabetic activity in normal ICR mouse assessed as increase in plasma insulin level at 5 mg/kg, ip after 60 mins by ELISA (reference value: 52.5 +/- 4.6 pmol/L); type: functional; conditions: route intraperitoneal
Mus musculus [32] = assay: Antidiabetic activity in diet-induced ICR mouse T2DM model assessed as increase in plasma insulin level at 5 mg/kg, ip after 60 mins by ELISA (reference value: 123.5 +/- 10.2 pmol/L); type: functional; conditions: route intraperitoneal
Mus musculus [33] = assay: Antidiabetic activity in normal ICR mouse assessed as reduction in plasma glucose level at 200 mg/kg, ip after 60 mins; type: functional, organism-based; set-up: dose 200 mg/kg; outline: as §1
Mus musculus [34] = assay: Antidiabetic activity in STZ-induced ICR mouse T1DM model assessed as reduction in plasma glucose level at 200 mg/kg, ip after 60 mins; type: functional, organism-based; set-up: dose 200 mg/kg; outline: as §1
Mus musculus [35] = assay: Antidiabetic activity in STZ-induced ICR mouse T1DM model assessed as increase in plasma insulin level at 200 mg/kg, ip after 60 mins by ELISA (reference value: 13.5 +/- 1.1 pmol/L); type: functional; conditions: route intraperitoneal

For `COC(=O)C1=C[C@H](O)C[C@H]2[C@]3(C)C[C@@H](c4ccoc4)OC(=O)[C@H]3C[C@H](O[C@@H]3O[C@H](CO)[C@@H](O)[C@H](O)[C@H]3O)[C@@]12C`, the Activity [1] was “inactive”, the Activity (MIN6) was “inactive” and the Activity (Mus musculus [2]) was “inactive”. For the same compound, the Activity (Mus musculus [3]) was “inactive”.
With `C[C@@]12C[C@@H](c3ccoc3)OC(=O)[C@@H]1C[C@@H]1OC(=O)[C@@]3(O)[C@@H](O[C@@H]4O[C@H](CO)[C@@H](O)[C@H](O)[C@H]4O)CC[C@@H]2[C@@]13C` [BORAPETOSIDE A] the Activity [1] was “inactive”, the Activity (MIN6) was “inactive” and the Activity (Mus musculus [2]) was “Active”. For the same compound, the Activity (Mus musculus [3]) was “Active”, the “fold change (FC)” value (Mus musculus [4]) was 2 and the “fold change (FC)” value (Mus musculus [5]) was 2.
In the case of `COC(=O)C1=CCC[C@H]2[C@]3(C)C[C@@H](c4ccoc4)OC(=O)[C@@H]3C[C@@H](O[C@@H]3O[C@H](CO)[C@@H](O)[C@H](O)[C@H]3O)[C@@]12C` [BORAPETOSIDE C], the Activity [1] was “inactive”, the Activity (MIN6) was “inactive” and the Activity (Mus musculus [2]) was “Active”. For the same compound, the Activity (Mus musculus [3]) was “Active”, the Activity (Mus musculus [6]) was “Dose-dependent effect” and the Activity (Mus musculus [7]) was “Dose-dependent effect”. The Activity (Mus musculus [8]) was “Dose-dependent effect”, the Activity (Mus musculus [9]) was 71.5 pmol/L and the Activity (Mus musculus [10]) was 70.7 pmol/L. The Activity (Mus musculus [11]) was 63 pmol/L, the Activity (Mus musculus [12]) was 142.6 pmol/L and the Activity (Mus musculus [13]) was 149.6 pmol/L. The Activity (Mus musculus [14]) was 16.3 pmol/L, the Activity (Mus musculus [15]) was 15.7 pmol/L and the Activity (Mus musculus [16]) was 15.9 pmol/L. It also gave an Activity (Mus musculus [17]) of 14.8 pmol/L, an Activity (Mus musculus [18]) of 14.3 pmol/L and an Activity (Mus musculus [19]) of 111.3 pmol/L. For the same compound, the Activity (Mus musculus [20]) was 170.8 pmol/L, the Activity (Mus musculus [21]) was 173 pmol/L and the Activity (Mus musculus [22]) was 253.9 pmol/L. The Activity (Mus musculus [23]) was 257.6 pmol/L, the Activity (Mus musculus [24]) was 293 mg/dL and the Activity (Mus musculus [25]) was 343 mg/dL. For the same compound, the Activity (Mus musculus [26]) was “Active”, the Activity (Mus musculus [27]) was “Active” and the Activity (Mus musculus [28]) was “Active”.
Work on `COc1ccc(Cl)cc1C(=O)NCCc1ccc(S(=O)(=O)NC(=O)NC2CCCCC2)cc1` [GLYBURIDE] yielded an Activity (Mus musculus [29]) of 108 mg/dL, an Activity (Mus musculus [30]) of 84 mg/dL and an Activity (Mus musculus [31]) of 145.8 pmol/L. It also gave an Activity (Mus musculus [32]) of 208.8 pmol/L.
In the case of `CN(C)C(=N)NC(=N)N` [METFORMIN], the Activity (Mus musculus [33]) was “Active”, the Activity (Mus musculus [34]) was “Active” and the Activity (Mus musculus [35]) was 15.1 pmol/L.

— ChEMBL document CHEMBL2010799, “Hypoglycemic diterpenoids from Tinospora crispa” (2012)
